Laboratory results as given in ChEMBL document CHEMBL2086277, “Pyridonepezils, new dual AChE inhibitors as potential drugs for the treatment of Alzheimer's disease: synthesis, biological assessment, and molecular modeling” (Eur J Med Chem, 2012).

Key:
[1] = Permeability of the compound in PBS/ethanol at 1 mg/ml after 4 hrs by PAMPA; format: ADME; conditions: for Papp at 4 h, 1 mg/ml: PAMPA, read-out: permeability
Outline: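 PAMPA-BBB: permeability (Pe) measured through a porcine brain lipid extract membrane, using PBS:EtOH (70:30) as the medium. The assay was validated against 15 commercial drugs by correlating measured with reported Pe values. Data are mean ± SD of three independent experiments.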

Cholinesterase [2] = target: Cholinesterase (Homo sapiens, UniProt P06276); experiment: Inhibition of human serum BChE using butyrylthiocholine as substrate by Ellman method
Outline: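 IC50 is the concentration giving 50% inhibition of human BuChE, reported as mean ± SEM of three independent experiments.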

Acetylcholinesterase [3] = target: T1, Acetylcholinesterase (Homo sapiens, UniProt P22303); experiment: Inhibition of human erythrocyte AChE using acetylthiocholine as substrate by Ellman method
Acetylcholinesterase [4] = target: T1, Acetylcholinesterase; experiment: Ratio of donepezil IC50 to compound IC50 for human erythrocyte AChE using acetylthiocholine as substrate by Ellman method
Cholinesterase [5] = target: Cholinesterase (Equus caballus, UniProt P81908); experiment: Inhibition of equine BChE
Sequence of Cholinesterase (Equus caballus, UniProt P81908) (P81908 whole entry): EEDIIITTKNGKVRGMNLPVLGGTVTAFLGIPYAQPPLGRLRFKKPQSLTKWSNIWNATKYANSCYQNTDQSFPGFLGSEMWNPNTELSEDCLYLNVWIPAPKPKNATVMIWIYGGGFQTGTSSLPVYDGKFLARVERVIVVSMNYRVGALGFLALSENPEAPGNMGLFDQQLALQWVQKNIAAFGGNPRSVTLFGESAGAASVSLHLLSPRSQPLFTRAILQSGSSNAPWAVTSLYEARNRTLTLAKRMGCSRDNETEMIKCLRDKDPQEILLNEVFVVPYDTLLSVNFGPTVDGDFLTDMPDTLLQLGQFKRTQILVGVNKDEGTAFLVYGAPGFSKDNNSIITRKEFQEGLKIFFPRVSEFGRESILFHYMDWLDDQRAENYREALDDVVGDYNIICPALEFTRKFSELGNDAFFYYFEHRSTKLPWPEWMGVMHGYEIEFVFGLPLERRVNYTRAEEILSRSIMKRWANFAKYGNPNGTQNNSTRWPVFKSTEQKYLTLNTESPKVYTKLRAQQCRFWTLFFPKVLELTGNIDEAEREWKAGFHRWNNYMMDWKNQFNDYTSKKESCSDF

Sequence of Cholinesterase (Homo sapiens, UniProt P06276) (P06276 whole entry): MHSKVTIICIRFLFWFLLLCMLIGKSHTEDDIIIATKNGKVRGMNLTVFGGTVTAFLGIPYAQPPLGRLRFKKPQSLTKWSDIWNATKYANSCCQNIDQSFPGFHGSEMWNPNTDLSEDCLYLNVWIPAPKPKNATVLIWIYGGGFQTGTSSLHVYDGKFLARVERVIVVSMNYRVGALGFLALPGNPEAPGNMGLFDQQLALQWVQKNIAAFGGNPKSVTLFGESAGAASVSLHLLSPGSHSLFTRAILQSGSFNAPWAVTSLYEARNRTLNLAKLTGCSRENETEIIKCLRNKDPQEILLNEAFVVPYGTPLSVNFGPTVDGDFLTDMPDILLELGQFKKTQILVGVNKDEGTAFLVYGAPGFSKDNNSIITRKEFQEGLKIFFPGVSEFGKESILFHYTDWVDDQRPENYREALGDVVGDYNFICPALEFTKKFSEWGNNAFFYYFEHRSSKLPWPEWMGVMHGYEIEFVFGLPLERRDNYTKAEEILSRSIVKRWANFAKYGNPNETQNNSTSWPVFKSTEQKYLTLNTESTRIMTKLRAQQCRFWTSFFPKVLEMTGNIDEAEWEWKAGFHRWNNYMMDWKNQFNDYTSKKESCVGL
T1 sequence (P22303 whole entry): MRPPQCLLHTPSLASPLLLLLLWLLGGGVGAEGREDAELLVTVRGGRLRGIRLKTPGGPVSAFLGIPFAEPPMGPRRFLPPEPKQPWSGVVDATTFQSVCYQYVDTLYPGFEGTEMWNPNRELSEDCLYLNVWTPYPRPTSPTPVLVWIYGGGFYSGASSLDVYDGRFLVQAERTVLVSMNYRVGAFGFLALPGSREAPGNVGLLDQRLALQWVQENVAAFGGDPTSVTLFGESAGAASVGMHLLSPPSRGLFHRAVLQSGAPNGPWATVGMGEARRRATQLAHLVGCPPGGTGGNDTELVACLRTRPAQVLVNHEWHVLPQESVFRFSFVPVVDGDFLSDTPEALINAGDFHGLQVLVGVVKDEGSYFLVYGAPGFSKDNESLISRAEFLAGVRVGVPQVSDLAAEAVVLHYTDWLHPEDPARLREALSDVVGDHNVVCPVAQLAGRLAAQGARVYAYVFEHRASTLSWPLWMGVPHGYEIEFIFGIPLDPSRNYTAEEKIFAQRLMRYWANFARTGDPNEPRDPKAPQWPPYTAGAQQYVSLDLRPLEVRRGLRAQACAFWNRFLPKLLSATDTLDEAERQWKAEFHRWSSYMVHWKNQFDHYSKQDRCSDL

N#Cc1cc(C#N)c(NC2CCN(Cc3ccccc3)CC2)nc1N
Papp at 4 h, 1 mg/ml [1]: 170 nm/s
IC50 (Cholinesterase [2]): > 10 µM
IC50 (Acetylcholinesterase [3]): 3.1 µM

N#Cc1cc(C#N)c(NCCCC2CCN(Cc3ccccc3)CC2)nc1N
Ratio IC50 (Acetylcholinesterase [4]): 1.4
Papp at 4 h, 1 mg/ml [1]: 208 nm/s
IC50 (Cholinesterase [2]): 6.6 µM
IC50 (Acetylcholinesterase [3]): 0.0094 µM

N#Cc1cc(C#N)c(NCCC2CCN(Cc3ccccc3)CC2)nc1N
Papp at 4 h, 1 mg/ml [1]: 144 nm/s
IC50 (Cholinesterase [2]): 0.26 µM
IC50 (Acetylcholinesterase [3]): 0.22 µM

N#Cc1cc(C#N)c(NCCCCC2CCN(Cc3ccccc3)CC2)nc1N
Papp at 4 h, 1 mg/ml [1]: 212 nm/s
IC50 (Cholinesterase [2]): 1.7 µM
IC50 (Acetylcholinesterase [3]): 0.07 µM

N#Cc1c(N)nc(NCCC2CCN(Cc3ccccc3)CC2)c(C#N)c1-c1ccccc1
Papp at 4 h, 1 mg/ml [1]: 340 nm/s
IC50 (Cholinesterase [2]): 0.67 µM
IC50 (Acetylcholinesterase [3]): 0.39 µM

N#Cc1c(N)nc(NCCCCC2CCN(Cc3ccccc3)CC2)c(C#N)c1-c1ccccc1
Papp at 4 h, 1 mg/ml [1]: 257 nm/s
IC50 (Cholinesterase [2]): 0.58 µM
IC50 (Acetylcholinesterase [3]): 0.12 µM

N#Cc1cc(C#N)c(N2CCCC2)nc1N
IC50 (Cholinesterase [5]): > 10 µM

N#Cc1c(N)nc(NCCCC2CCN(Cc3ccccc3)CC2)c(C#N)c1-c1ccccc1
Papp at 4 h, 1 mg/ml [1]: 316 nm/s
IC50 (Cholinesterase [2]): 1.5 µM
IC50 (Acetylcholinesterase [3]): 0.24 µM

N#Cc1c(N)nc(NC2CCN(Cc3ccccc3)CC2)c(C#N)c1-c1ccccc1
permeability ([1]; pampa, 4 h): ND(Insoluble)
IC50 (Cholinesterase [2]): > 10 µM
IC50 (Acetylcholinesterase [3]): 8.8 µM
